Source: PubChem BioAssay
CSC inhib: cancer stem cell inhibition; cancer stem cell-like cells viability, luminescence; inhibition, % at 7.5 µM; 300,000 compounds, 1.1% hits; in the data active = inhibition above about 75%; inconclusive = no clear call, values can overlap the other calls; tested in HMLE shEcad cells
SKKanGAS inh: inhibitors of SKKanGAS S. pyogenes growth in kanamycin (SK-promoter or general growth effect); 300,000 compounds, 1.3% hits; BacTiter-Glo, 6 h; inhibition, % at 7.5 µM;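 active = mean replicate score, as percent of positive control median, at least 50; inconclusive = mean below 50 but one replicate at or above 50; inactive = mean and every replicate below 50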;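 also: strain carries kanamycin resistance gene driven by streptokinase promoter and grows in 40 µg/ml kanamycin; loss of luminescence reflects streptokinase promoter inhibition or plain growth inhibition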
T cruzi inh: blocks replication of Trypanosoma cruzi; T. cruzi beta-gal in NIH3T3, luminescence, 90 h; inhibition, % (no concentration beside the values); 300,000 compounds, 1.4% hits;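 active = mean inhibition across valid replicates above about 55%, limit read from the data; inconclusive = mean below that limit but half or more replicates reach it; inactive = mean below it, under half of replicates reach it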;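 also: signal also drops with host cell toxicity which is not excluded here; higher percent means less beta-gal luminescence so fewer parasites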
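compound dosing = single 50 nL compound addition per well in DMSO | material = NIH/3T3 host cells with β-galactosidase reporter T. cruzi | input = 5,000 host fibroblasts per well | timing = ≥90 h infection period, 3 h prior cell attachment | read-out basis = percent inhibition of parasite-derived β-gal signal | detection = GalScreen β-gal luminescence, detergent lysis, 60 min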
Mdm2-MdmX inh: human Mdm2/MdmX binding inhibition; 330,000 compounds, 3% hits; O15151+Q00987; inhibition, % at 8 µM; SaOS-2 split-luciferase Mdm2/MdmX complementation, luminescence;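 active = inhibition of at least 50% at 8 µM in the primary screen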
Target sequence (O15151 whole entry, looked up): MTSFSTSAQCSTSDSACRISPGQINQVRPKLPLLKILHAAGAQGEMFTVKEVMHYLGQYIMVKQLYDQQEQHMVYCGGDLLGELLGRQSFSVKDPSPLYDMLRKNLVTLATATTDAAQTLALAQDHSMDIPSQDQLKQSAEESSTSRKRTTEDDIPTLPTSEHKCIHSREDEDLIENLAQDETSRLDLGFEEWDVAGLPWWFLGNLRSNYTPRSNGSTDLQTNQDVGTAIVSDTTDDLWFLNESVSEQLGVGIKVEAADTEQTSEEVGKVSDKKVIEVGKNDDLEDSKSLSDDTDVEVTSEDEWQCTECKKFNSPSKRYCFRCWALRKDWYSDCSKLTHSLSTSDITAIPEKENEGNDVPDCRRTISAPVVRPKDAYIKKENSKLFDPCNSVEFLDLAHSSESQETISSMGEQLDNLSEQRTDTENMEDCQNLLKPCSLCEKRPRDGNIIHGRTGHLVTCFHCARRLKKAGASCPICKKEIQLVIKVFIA
Target sequence (Q00987 whole entry, looked up): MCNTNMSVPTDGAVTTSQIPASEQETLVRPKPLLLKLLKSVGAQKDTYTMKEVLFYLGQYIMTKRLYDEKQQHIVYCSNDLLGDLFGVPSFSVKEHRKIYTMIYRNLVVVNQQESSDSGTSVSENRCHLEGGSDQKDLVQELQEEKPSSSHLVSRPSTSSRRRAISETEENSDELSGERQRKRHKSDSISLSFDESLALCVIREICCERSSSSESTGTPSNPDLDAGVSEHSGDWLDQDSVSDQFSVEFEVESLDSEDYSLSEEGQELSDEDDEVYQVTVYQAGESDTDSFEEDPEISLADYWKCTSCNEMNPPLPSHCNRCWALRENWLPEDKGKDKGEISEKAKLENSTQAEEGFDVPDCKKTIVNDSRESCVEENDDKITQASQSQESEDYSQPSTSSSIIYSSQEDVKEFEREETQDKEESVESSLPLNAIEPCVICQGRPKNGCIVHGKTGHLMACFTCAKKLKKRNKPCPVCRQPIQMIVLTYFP
Calb FLC: C. albicans growth modulation with fluconazole | growth inhibition, % (concentration not given with the values) | AID 1979 | 300,000 compounds, 0.57% hits | C. albicans CaCi-2 (fluconazole-resistant clinical isolate) + fluconazole, Alamar Blue growth, 48 h;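 active = growth inhibition above about 58% in most replicates, limit read from the data, passing the limit was not always enough; inconclusive = exactly half the replicates above a set limit; inactive = most replicates below a set limit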;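 also: all wells also contain fluconazole at 8 µg/ml as a sub-toxic cotreatment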
Beta cell apopt: blocks beta cell apoptosis | protection from apoptosis, % (concentration not given with the values) | AID 435005 | INS-1E cytokine-induced death, ATP luminescence, 48 h; percent of positive-control rescue, neutral wells zero | 300,000 compounds, 0.8% hits;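 active = Every replicate reaches about 75%, or at least half do and their mean reaches it too, limit read from the data; inconclusive = At least half of replicates reach the limit but their mean does not; inactive = Under half of replicates reach the limit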;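 also: higher means more ATP so stronger rescue from cytokine killing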
Mdm2 MdmX conf: human Mdm2/MdmX binding inhibition, confirmed; 10,000 compounds, 55% hits; inhibition, % at 8 µM; AID 489028; shares compounds with Mdm2-MdmX inh; luminescent assay; in the data active = inhibition above about 40%
Full FLuc ctr: counter-screen for Mdm2/MdmX inhibitors: full-length luciferase; inhibition, % at 8 µM; SaOS-2 full-length luciferase counterscreen, luminescence; shares compounds with Mdm2-MdmX inh; 6,200 compounds, 77% hits;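 active = mean inhibition at 8 µM reaching about 37%, which flags the compound as non-specific, limit read from the data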;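 also: p53-null SaOS-2 cells with luciferase driven by a doxycycline-inducible promoter; compound on cells about two nights before reading with doxycycline added after day one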
Each line names hits and unclear results; the compound was inactive in the other large screens (follow-up assays come after a bar, where shown). Compounds with a hit are over-represented: about 5.7% of the library has one in this group of screens.

O=C(CCS(=O)(=O)c1ccccc1)N(CCCN1CCOCC1)c1nc2c(F)cccc2s1	T cruzi inh 54.7, Mdm2-MdmX inh 78.9 (no result: CSC inhib) | Mdm2 MdmX conf 58.5 | Full FLuc ctr 38.0
Cc1csc(NC(=O)CSc2nnc3c4ccccc4nc(C(C)(C)C)n23)n1	Mdm2-MdmX inh 68.9 (no result: CSC inhib, Beta cell apopt) | Mdm2 MdmX conf 60.0 | Full FLuc ctr 56.5
C[C@@]12C(=O)N(Cc3ccc(F)cc3)CC(=O)N1[C@H]1c3cc(Cl)ccc3OC[C@@H]1[C@@H]2c1ccccc1	none (no result: SKKanGAS inh, T cruzi inh, Calb FLC)
COc1ccc(Cl)cc1NC(=O)C1CCN(C(=O)Nc2ccccc2)CC1	none (no result: CSC inhib, SKKanGAS inh, T cruzi inh, Calb FLC)
CCCCCCNC(=O)c1cn(CC)c2cc(N3CCN(C)CC3)c(F)cc2c1=O	Mdm2-MdmX inh 51.1 | Mdm2 MdmX conf inactive
COc1ccc(C(CCNC(C)c2ccccc2)c2ccc(F)cc2)cc1 (stereo not drawn)	Mdm2-MdmX inh 73 | Mdm2 MdmX conf inactive
CCCC[C@@H](CN[C@H](C)CNC)NCC1CCC(C(C)(C)C)CC1 (stereo partly drawn)	CSC inhib 126, Mdm2-MdmX inh 100, Beta cell apopt 93 | Mdm2 MdmX conf 97 | Full FLuc ctr 56
CCOc1ccc(-c2nc(N)ncc2Oc2cccc(OC)c2)c(O)c1	Mdm2-MdmX inh 66 | Mdm2 MdmX conf 42 | Full FLuc ctr 62
COc1ccc(-c2cc(C(=O)N/N=C/c3ccc4c(c3)OCO4)c3ccccc3n2)c(OC)c1	none
O=C(CN1C(=O)NC2(CCCC2)C1=O)Nc1cc(C(F)(F)F)ccc1N1CCCCC1	none (no result: Calb FLC)
O=C1Nc2ccccc2/C1=C\C(=O)c1ccccc1	none
Cc1nnc2n1N=C(c1ccc(F)cc1F)CS2	none (no result: CSC inhib, SKKanGAS inh, T cruzi inh, Calb FLC)
O=C(Nc1ccc2nc3n(c(=O)c2c1)CCCCC3)C(=O)N1CCN(c2ccccc2)CC1	none
Cc1ccc(NC(=O)Cn2c(O)c(N=NC(N)=S)c3ccccc32)cc1	Mdm2-MdmX inh 51 | Mdm2 MdmX conf inactive | Full FLuc ctr 65
CCN(CC)CCNC(=O)c1cc(-c2cccnc2)nc2ccc(S(=O)(=O)N3CCC(C)CC3)cc12	Mdm2-MdmX inh 100 | Mdm2 MdmX conf 76 | Full FLuc ctr 53
CCc1ccc(NC(=O)CCC(=O)Nc2nnc(C(F)(F)F)s2)cc1	none
COCc1ccc(CN2CCC(C(=O)Nc3cccc(-c4cccc(Cl)c4)c3)CC2)o1	Mdm2-MdmX inh 78 | Mdm2 MdmX conf 54 | Full FLuc ctr 58
CC(C)(C)NC(=O)Cn1nnc(-c2ccccc2NC(=O)c2cnccn2)n1	none (no result: CSC inhib)
O=C(CCN1N=C(c2ccccc2)CCC1=O)NCC1CCCO1 (stereo not drawn)	none
COc1ccc(CCNC(=O)c2ccc3c(c2)N(Cc2ccccc2)CCS3)cc1OC	Mdm2-MdmX inh 60 | Mdm2 MdmX conf inactive
CCc1ccc(NC(=O)[C@H](Cc2ccccc2)NC(=O)C2CCN(C(=O)[C@@H](N)CC(C)C)CC2)cc1	none (no result: Beta cell apopt)
O=C(NCc1ccccc1Cl)c1cccc2c1C(=O)c1ccc(-c3ccc(OC(F)(F)F)cc3)cc1S2(=O)=O	Mdm2-MdmX inh 67.7 (no result: SKKanGAS inh, T cruzi inh, Calb FLC) | Mdm2 MdmX conf inactive
COc1cc(N=c2c([N+](=O)[O-])nn(-c3ccc4c(c3)OCCO4)n2O)cc(OC)c1	SKKanGAS inh 73, Mdm2-MdmX inh 59 | Mdm2 MdmX conf inactive
Cc1noc(C)c1COc1cccc(C(=O)OCC(=O)N2CC(=O)Nc3ccccc32)c1	Mdm2-MdmX inh 50.4 | Mdm2 MdmX conf 67.0 | Full FLuc ctr 58.7
COc1cc2[nH]c3c(N4CCN(c5ccccn5)CC4)ncnc3c2cc1OC	Mdm2-MdmX inh 68.8 | Mdm2 MdmX conf 40.6 | Full FLuc ctr 52.9
CCOc1ccc(C(=O)NC2CCN(C(=O)Nc3ccc(F)cc3)CC2)cc1	none
Cc1cc(Cl)ccc1NC(=O)CN1C(=O)NC2(CCCc3ccccc32)C1=O (stereo not drawn)	none (no result: CSC inhib)
C=CCOc1c(/C=N\NC(N)=O)cccc1OC	none (no result: T cruzi inh)
c1ccc(-c2sc3ccccc3c2-c2ccc(OCCN3CCCC3)cc2)cc1	CSC inhib 107, Mdm2-MdmX inh 100 (no result: SKKanGAS inh, T cruzi inh, Calb FLC) | Mdm2 MdmX conf 46 | Full FLuc ctr 58
CCn1c(SCc2ccccc2)nc2c1c(=O)[nH]c(=O)n2C	none
N#C/C(=C(\O)Cc1ccccc1)c1nc2ccccc2[nH]1	Mdm2-MdmX inh 55 | Mdm2 MdmX conf inactive
COc1ccc(NC(=O)Cn2nnc(-c3ccccc3NC(=O)C3CC3)n2)cc1	none
COc1ccc(S(=O)(=O)NCc2ccccn2)cc1NC(=O)c1ccccc1C	Mdm2-MdmX inh 52 (no result: Beta cell apopt) | Mdm2 MdmX conf 71 | Full FLuc ctr 63
COc1ccc(S(=O)(=O)NCc2ccccn2)cc1NC(=O)c1ccc(Cl)cc1	none (no result: Beta cell apopt)
COc1ccccc1NC(=O)N1CCN(c2ccnc3cc(Cl)ccc23)CC1	none
COc1ccccc1C(=O)NC(=Nc1nc2ccccc2o1)NC(=O)c1ccccc1OC	T cruzi inh 71, Mdm2-MdmX inh 88 | Mdm2 MdmX conf 55 | Full FLuc ctr 88
CSc1ncccc1C(=O)OCC(=O)c1ccc2c(c1)NC(=O)CO2	Mdm2-MdmX inh 68 | Mdm2 MdmX conf inactive
O=S(=O)(CCSc1nc2ccccc2o1)c1nc2ccccc2s1	Mdm2-MdmX inh 83 | Mdm2 MdmX conf 72 | Full FLuc ctr inactive
O=C(Cc1ccc(Cl)cc1)NCC(=O)N1CCCCCC1	none
C=CCn1c(SCC(=O)N2CCOCC2)nnc1C(C)NC(=O)c1ccccc1 (stereo not drawn)	none
N=c1c2c(n(Cc3cccc(Cl)c3)c3c1CCC3)CCCC2	T cruzi inh 58.4, Mdm2-MdmX inh 58.0, Beta cell apopt 94.2 | Mdm2 MdmX conf 41.6 | Full FLuc ctr 64.1
O=C(NC1CCSc2ccccc21)c1cc([N+](=O)[O-])ccc1N1CCOCC1 (stereo not drawn)	none (no result: Beta cell apopt)
COc1cccc(/C=N/NC(=O)c2ccc(-c3ccccc3)cc2)c1O	CSC inhib inconclusive, Mdm2-MdmX inh 76, Beta cell apopt 107 | Mdm2 MdmX conf 77 | Full FLuc ctr inactive
COc1cccc(CN2CC(C(=O)N3CCOCC3)CCC2=O)c1 (stereo not drawn)	none
N#C/C(=C(/O)COC(=O)COc1cccc(Br)c1)c1nc2ccccc2[nH]1	none
CCN(C[C@H]1N[C@@](Cc2ccccc2)(C(=O)OC)[C@H]2C(=O)N(Cc3ccccc3)C(=O)[C@@H]12)C(=O)COc1ccccc1	none (no result: SKKanGAS inh, T cruzi inh, Calb FLC)
CC1CC2(C)Oc3ccccc3CC2C(C)C1CNCCCN(C)C (stereo not drawn)	Mdm2-MdmX inh 96.7 | Mdm2 MdmX conf 99.6 | Full FLuc ctr 55.0
CCc1ccc2c(c1)Sc1ccccc1CC2N1CCN(C)CC1 (stereo not drawn)	none
